Results as given in ChEMBL document CHEMBL1144427, “Synthesis and in vitro and in vivo antitumor activity of 2-phenylpyrroloquinolin-4-ones” (J Med Chem, 2005).
Structures can show the parent of a compound that is named as a salt.

Legend:
[1] = Cytotoxic activity against human tumor Mia Paca 2 cell line; format: functional, cell-based
Procedure, shortened: (§1)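 Cells kept in RPMI with 10% heat-inactivated FBS and penicillin/streptomycin. MTT assay: 10⁴ cells/well seeded, exposed after 24 h to compound at 0.01–100 µM final for 72 h. MTT was added for 4 h, then SDS/HCl for 18 h at 37 °C, and absorbance read at 550 nm. IC50 is the concentration halving absorbance versus untreated cells, from 6–8 wells in at least two independent experiments.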

[2] = Cytotoxic activity against human tumor SW 13 cell line; format: functional, cell-based
Procedure, shortened: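 Maintained in Leibovitz medium with 10% FBS and penicillin/streptomycin. Colorimetric MTT assay: 10⁴ cells/well, compound at 0.01–100 µM final from 24 h after seeding, for 72 h. MTT for 4 h, then SDS in 0.01 N HCl for 18 h at 37 °C, absorbance at 550 nm. IC50 is the concentration halving absorbance versus control, from 6–8 wells in at least two independent runs.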

[3] = Cytotoxic activity against human tumor NCI-H295 cell line; format: functional, cell-based
Procedure, shortened: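 Grown in RPMI with 2% FBS, insulin-transferrin-selenium and penicillin/streptomycin. MTT read-out: 10⁴ cells/well, compound 0.01–100 µM final added after 24 h, 72 h exposure. MTT for 4 h, solubilised in SDS/HCl for 18 h at 37 °C, absorbance at 550 nm. IC50 is the concentration cutting absorbance 50% versus control, from 6–8 replicate wells over two or more independent experiments.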

HepG2 = test: Cytotoxic activity against human tumor Hep G2 cell line; format: functional, cell-based
Procedure, shortened: (§2)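 DMEM with 10% heat-inactivated FBS and antibiotics used for culture. Cells plated at 10⁴/well; after 24 h, 72 h exposure to 0.01–100 µM (final) compound. Survival measured by MTT (4 h), SDS/HCl solubilisation for 18 h at 37 °C, absorbance at 550 nm. IC50 is the concentration giving 50% absorbance reduction versus untreated cells, from 6–8 wells across at least two experiments.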

IGROV-1 = test: Cytotoxic activity against human tumor Igrov-1 cell line; format: functional, cell-based; procedure, shortened: as §1
[4] = Cytotoxic activity against human tumor Aro cell line; format: functional, cell-based; procedure, shortened: as §2
HT-29 = test: Cytotoxic activity against human tumor HT-29 cell line; format: functional, cell-based; procedure, shortened: as §2
A 172 = test: Cytotoxic activity against human tumor A-172 cell line; format: functional, cell-based; procedure, shortened: as §1
OVCAR-3 = test: Cytotoxic activity against human tumor Ovcar-3 cell line; format: functional, cell-based; procedure, shortened: as §1
[5] = Cytotoxic activity against human tumor Hep 3B cell line; format: functional; details: Hep3B; procedure, shortened: as §2
[6] = Cytotoxic activity against human tumor PT45 cell line; format: functional, cell-based; details: PT-45; procedure, shortened: as §1
MCF7 = test: Cytotoxic activity against human tumor MCF-7 cell line; format: functional, cell-based; procedure, shortened: as §2
[7] = Cytotoxic activity against human tumor C8305 cell line; format: functional, cell-based; procedure, shortened: as §1
[8] = Cytotoxic activity against human tumor PLC/PRF/5 cell line; format: functional; procedure, shortened: as §2

Structure (SMILES) | IC50 [1] [µM] | IC50 ([2]; Homo sapiens, SW13) [µM] | IC50 ([3]; Homo sapiens, NCI-H295) [µM] | IC50 (HepG2; Homo sapiens, HepG2) [µM] | IC50 (IGROV-1; Homo sapiens, IGROV-1) [µM] | IC50 ([4]; Homo sapiens, ARO) [µM] | IC50 (HT-29) [µM] | IC50 (A 172) [µM] | IC50 (OVCAR-3; Homo sapiens, OVCAR-3) [µM] | IC50 [5] [µM] | IC50 [6] [µM] | IC50 (MCF7; Homo sapiens, MCF7) [µM] | IC50 ([7]; Homo sapiens, C8305) [µM] | IC50 ([8]; Homo sapiens, PLC-PRF-5) [µM] | further results
COc1cccc(-c2cc(O)c3ccc4[nH]ccc4c3n2)c1 | 5 | 0.7 | 3 | 2 | 3 | 4 | 50 | > 100 | 1 | 2 | 100 | 1 | 10 | 7 | 
O=[N+]([O-])c1ccc(-c2cc(O)c3ccc4[nH]ccc4c3n2)cc1 | > 100 | 50 | 80 | 100 | 60 | > 100 | > 100 | > 100 | 50 | 30 | > 100 | 60 | > 100 | > 100 | 
Nc1cccc(-c2cc(O)c3ccc4[nH]ccc4c3n2)c1 [listing 1 of 2 here] | > 100 |  | 50 | 50 |  | 70 | > 100 | > 100 |  | > 100 | > 100 | 50 | 80 | 50 | IC50 ([2]; sw 13): 10 µM; IC50 (IGROV-1; igrov-1): 30 µM; IC50 (OVCAR-3; ovcar-3): 30 µM
O=[N+]([O-])c1cccc(-c2cc(O)c3ccc4[nH]ccc4c3n2)c1 | > 100 | 60 | 60 | > 100 | 80 | 80 | > 100 | > 100 | 50 | 50 | > 100 | 70 | > 100 | > 100 | 
Cn1ccc2c3nc(-c4ccccc4)cc(O)c3ccc21 | 8 | 0.9 | 2 | 1 | 3 | 5 | 50 | > 100 | 2 | 1 | 100 | 4 | 10 | 7 | 
Oc1cc(-c2cccs2)nc2c1ccc1[nH]ccc12 | > 100 | 50 | 40 | 10 | 15 | 80 | > 100 | > 100 | 20 | 50 | 100 | 30 | 100 | 80 | 
CC[C@]1(O)C[C@H]2CN(CCc3c([nH]c4ccccc34)[C@@](C(=O)OC)(c3cc4c(cc3OC)N(C=O)[C@H]3[C@@](O)(C(=O)OC)[C@H](OC(C)=O)[C@]5(CC)C=CCN6CC[C@]43[C@@H]65)C2)C1 [VINCRISTINE SULFATE] | 0.01 | 0.001 | 0.1 | 0.1 | 0.01 | < 0.0001 | 0.1 | > 100 | 0.01 | 0.1 | 0.1 | 0.01 | 0.1 | 0.1 | 
Nc1cccc(-c2cc(O)c3ccc4[nH]ccc4c3n2)c1 [listing 2 of 2 here] |  |  |  |  |  |  |  |  |  |  |  |  |  |  | IC50 ([2]; sw 13): > 100 µM; IC50 ([3]; nci-h295): > 100 µM; IC50 (HepG2; hepg2): > 100 µM; IC50 (IGROV-1; igrov-1): > 100 µM; IC50 ([4]; aro): > 100 µM; IC50 (OVCAR-3; ovcar-3): > 100 µM; IC50 (MCF7; mcf7): > 100 µM; IC50 ([7]; c8305): > 100 µM; IC50 [8]: > 100 µM
Oc1ccnc2c1ccc1[nH]ccc12 | > 100 | > 100 | > 100 | > 100 | > 100 | > 100 | > 100 | > 100 | > 100 | > 100 | > 100 | > 100 | > 100 | > 100 | 
Oc1cc(-c2ccccc2)nc2c1ccc1[nH]ccc12 | 4 | 3 | 8 | 4 | 5 | 8 | 60 | 100 | 2 | 4 | 100 | 4 | 10 | 8 | 
Cc1cc(O)c2ccc3[nH]ccc3c2n1 | > 100 | > 100 | > 100 | > 100 | > 100 | > 100 | > 100 | > 100 | > 100 | > 100 | > 100 | > 100 | > 100 | > 100 | 
